How the values were obtained:
[1] = Metabolic stability in mouse liver microsomes assessed as compound remaining at 1 uM after 30 mins in presence of NADPH-regenerating system; assay type: ADME, Microsome; details: read-out: Stabilty
Procedure, shortened: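 Mouse liver microsomes at 0.5 mg protein/mL in 100 mM PBS, pH 7.4. Reaction started with NADPH-regenerating solution (1.3 mM NADP+, 3.3 mM glucose-6-phosphate, 0.4 U/mL G6PDH, 3.3 mM MgCl2). Incubated 30 min at 37 °C, stopped with ice-cold acetonitrile, centrifuged. Percent remaining reported as mean ± SD, n = 3.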

VCaP = assay: Antiproliferative activity against human VCaP cells assessed as reduction in cell viability after 6 days by CellTiter-Glo assay; assay type: functional; details: 144 h, time 6 day
Procedure, shortened: (§1)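 LNCaP seeded at 1.5 × 10³ and VCaP at 4 × 10³ cells per well in 96-well plates. Cells grown in IMDM with 10% FBS and antibiotic-antimycotic at 37 °C, 5% CO2, with DMSO as vehicle. IC50 from nonlinear regression of log(inhibitor) versus response.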

[2] = biological target: T1, Protein cereblon/Androgen receptor (Homo sapiens, UniProt P10275+Q96SW2); assay: Protac activity at CRBN/AR in human LNCaP cells assessed as AR degradation at 10 uM by Western blotting analysis relative to control; assay type: cell-based
Procedure, shortened: (§2)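 LNCaP (IMDM) or 22RV1 (RPMI 1640) cells with 10% FBS at 37 °C, 5% CO2, treated with DMSO vehicle as control. Cells lysed in RIPA buffer (50 mM Tris-HCl pH 7.5, 150 mM NaCl, 1% Triton X-100, 0.1% SDS, 0.5% deoxycholate, protease inhibitors). Protein quantified by Bradford assay. Immunoblotted for AR with tubulin as loading control, HRP chemiluminescence detection.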

[3] = biological target: T1, Protein cereblon/Androgen receptor; assay: Protac activity at CRBN/AR in human LNCaP cells assessed as AR degradation at 1 uM by Western blotting analysis relative to control; assay type: cell-based; procedure, shortened: as §2
[4] = biological target: T1, Protein cereblon/Androgen receptor; assay: Protac activity at CRBN/AR in human LNCaP cells assessed as AR degradation at 0.1 uM by western blotting analysis relative to control; assay type: cell-based; procedure, shortened: as §2
LNCaP = assay: Antiproliferative activity against human LNCaP cells assessed as reduction in cell viability after 6 days by CellTiter-Glo assay; assay type: functional; details: 144 h, time 6 day; procedure, shortened: as §1
[5] = Cmax in ICR mouse at 30 mg/kg, po by LC-MS/MS analysis; assay type: ADME, organism-based; set-up: route oral, dose 30 mg/kg; details: in vivo
Procedure, shortened: (§3)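 Male ICR mice, 7 weeks old. Single dose of 5 mg/kg IV or IP in 5% DMSO, 52% PEG400, 3% Tween 80 in water, or 30 mg/kg PO in 20% PEG400 and 3% Tween 80 in water. Retro-orbital blood sampled over time. Plasma protein-precipitated with acetonitrile (1:10) and analysed by LC-MS/MS. Parameters from noncompartmental analysis of mean data, n = 3.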

[6] = Tmax in ICR mouse at 5 mg/kg, ip by LC-MS/MS analysis; assay type: ADME, organism-based; details: in vivo; procedure, shortened: as §3
[7] = Half life in ICR mouse at 30 mg/kg, po by LC-MS/MS analysis; assay type: ADME, organism-based; details: in vivo; procedure, shortened: as §3
[8] = Cmax in ICR mouse at 5 mg/kg, ip by LC-MS/MS analysis; assay type: ADME, organism-based; set-up: route intraperitoneal, dose 5 mg/kg; details: in vivo; procedure, shortened: as §3
[9] = AUCt in ICR mouse at 30 mg/kg, po by LC-MS/MS analysis; assay type: ADME, organism-based; set-up: dose 30 mg/kg; details: in vivo; procedure, shortened: as §3
[10] = Half life in ICR mouse at 5 mg/kg, iv by LC-MS/MS analysis; assay type: ADME, organism-based; details: in vivo; procedure, shortened: as §3
[11] = AUCt in ICR mouse at 5 mg/kg, ip by LC-MS/MS analysis; assay type: ADME, organism-based; set-up: dose 5 mg/kg; details: in vivo; procedure, shortened: as §3
[12] = AUCt in ICR mouse at 5 mg/kg, iv by LC-MS/MS analysis; assay type: ADME, organism-based; set-up: dose 5 mg/kg; details: in vivo; procedure, shortened: as §3
[13] = Half life in ICR mouse at 5 mg/kg, ip by LC-MS/MS analysis; assay type: ADME, organism-based; details: in vivo; procedure, shortened: as §3
[14] = Tmax in ICR mouse at 30 mg/kg, po by LC-MS/MS analysis; assay type: ADME, organism-based; details: in vivo; procedure, shortened: as §3

T1 sequence (P10275 whole entry, looked up): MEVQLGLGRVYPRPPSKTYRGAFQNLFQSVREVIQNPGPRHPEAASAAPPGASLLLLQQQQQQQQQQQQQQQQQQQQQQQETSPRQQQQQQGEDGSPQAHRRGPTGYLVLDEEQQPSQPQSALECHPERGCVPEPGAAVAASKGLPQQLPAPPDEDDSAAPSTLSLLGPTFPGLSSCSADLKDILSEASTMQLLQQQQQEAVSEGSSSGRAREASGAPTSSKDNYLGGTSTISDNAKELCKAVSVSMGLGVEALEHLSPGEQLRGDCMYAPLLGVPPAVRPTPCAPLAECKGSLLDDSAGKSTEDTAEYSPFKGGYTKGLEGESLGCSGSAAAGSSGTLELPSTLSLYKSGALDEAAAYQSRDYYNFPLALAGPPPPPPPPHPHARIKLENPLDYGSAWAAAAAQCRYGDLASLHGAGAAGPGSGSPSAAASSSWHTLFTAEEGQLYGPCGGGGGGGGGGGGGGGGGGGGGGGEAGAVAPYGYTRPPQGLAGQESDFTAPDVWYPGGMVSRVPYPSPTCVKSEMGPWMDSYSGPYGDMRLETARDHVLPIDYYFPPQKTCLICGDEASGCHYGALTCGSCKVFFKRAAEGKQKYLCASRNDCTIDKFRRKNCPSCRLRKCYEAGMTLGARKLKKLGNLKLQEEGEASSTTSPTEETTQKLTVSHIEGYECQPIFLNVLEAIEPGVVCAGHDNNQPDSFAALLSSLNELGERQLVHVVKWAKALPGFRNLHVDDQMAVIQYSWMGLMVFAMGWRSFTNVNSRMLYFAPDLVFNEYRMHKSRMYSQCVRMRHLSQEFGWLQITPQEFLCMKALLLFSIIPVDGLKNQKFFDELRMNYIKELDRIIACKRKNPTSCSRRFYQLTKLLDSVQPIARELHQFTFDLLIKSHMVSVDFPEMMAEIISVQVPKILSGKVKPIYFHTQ
T1 sequence (Q96SW2 whole entry, looked up): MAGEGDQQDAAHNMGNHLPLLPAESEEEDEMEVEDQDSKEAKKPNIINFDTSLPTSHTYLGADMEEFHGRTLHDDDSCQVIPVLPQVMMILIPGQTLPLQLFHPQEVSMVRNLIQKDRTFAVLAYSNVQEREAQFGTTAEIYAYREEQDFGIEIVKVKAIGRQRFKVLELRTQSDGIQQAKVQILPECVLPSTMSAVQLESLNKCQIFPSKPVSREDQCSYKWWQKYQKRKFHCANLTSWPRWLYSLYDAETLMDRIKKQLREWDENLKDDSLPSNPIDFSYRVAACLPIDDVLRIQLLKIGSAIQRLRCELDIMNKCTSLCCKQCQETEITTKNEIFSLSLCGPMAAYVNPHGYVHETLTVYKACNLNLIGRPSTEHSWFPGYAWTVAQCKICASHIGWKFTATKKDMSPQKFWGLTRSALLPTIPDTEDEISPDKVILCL

SMILES	remaining at 0.5 h, 1 µM [1]	CC50 (VCaP)	Activity [2]	Activity [3]	Activity [4]	CC50 (LNCaP)	further results
CC1(C)[C@H](NC(=O)c2ccc(N3CCN(CCC4CCN(C(=O)C5CN(c6ccc7nnn(C8CCC(=O)NC8=O)c(=O)c7c6)C5)CC4)CC3)cc2)C(C)(C)[C@H]1Oc1ccc(C#N)c(Cl)c1 (stereo partly drawn)	92.9%	37 nM	96%	84%	74%	538 nM	–
CC1(C)[C@H](NC(=O)c2ccc(N3CCN(CC4CCN(c5cccc6nnn(C7CCC(=O)NC7=O)c(=O)c56)CC4)CC3)cc2)C(C)(C)[C@H]1Oc1ccc(C#N)c(Cl)c1 (stereo partly drawn)	–	–	78%	77%	15%	613 nM	–
CC1(C)[C@H](NC(=O)c2ccc(N3CCN(C4CC5(CCN(c6cccc7nnn(C8CCC(=O)NC8=O)c(=O)c67)CC5)C4)CC3)cc2)C(C)(C)[C@H]1Oc1ccc(C#N)c(Cl)c1 (stereo partly drawn)	–	–	71%	26%	0%	13400 nM	–
CC1(C)[C@H](NC(=O)c2ccc(N3CCN(CC4CCN(C(=O)COc5ccc6nnn(C7CCC(=O)NC7=O)c(=O)c6c5)CC4)CC3)cc2)C(C)(C)[C@H]1Oc1ccc(C#N)c(Cl)c1 (stereo partly drawn)	–	–	51%	40%	89%	804 nM	–
CC1(C)[C@H](NC(=O)c2ccc(N3CCN(CCC4CCN(C(=O)C5CCN(c6ccc7nnn(C8CCC(=O)NC8=O)c(=O)c7c6)CC5)CC4)CC3)cc2)C(C)(C)[C@H]1Oc1ccc(C#N)c(Cl)c1 (stereo partly drawn)	93.7%	52 nM	99%	93%	77%	316 nM	–
CC1(C)[C@H](NC(=O)c2ccc(N3CCN(CCC4CCN(c5cccc6nnn(C7CCC(=O)NC7=O)c(=O)c56)CC4)CC3)cc2)C(C)(C)[C@H]1Oc1ccc(C#N)c(Cl)c1 (stereo partly drawn)	–	1580 nM	90%	31%	0%	> 10000 nM	–
CC1(C)[C@H](NC(=O)c2ccc(N3CCN(CCOC4CCN(C(=O)CNc5ccc6nnn(C7CCC(=O)NC7=O)c(=O)c6c5)CC4)CC3)cc2)C(C)(C)[C@H]1Oc1ccc(C#N)c(Cl)c1 (stereo partly drawn)	31.2%	57 nM	88%	95%	77%	852 nM	–
CC1(C)[C@H](NC(=O)c2ccc(N3CCN(CCOC4CCN(c5ccc6nnn(C7CCC(=O)NC7=O)c(=O)c6c5)CC4)CC3)cc2)C(C)(C)[C@H]1Oc1ccc(C#N)c(Cl)c1 (stereo partly drawn)	86.8%	22 nM	87%	89%	86%	523 nM	Cmax ([5]; ICR, read-out: Cmax): 280 ng/mL; Tmax [6]: 2 h; half-life ([7]; ICR): 5.58 h; Cmax [8]: 1780 ng/mL; AUC(0-t) ([9]; ICR): 2840 ng·h/mL; half-life [10]: 4.68 h; AUCt [11]: 10700 ng·h/mL; AUC(0-t) [12]: 14300 ng·h/mL; t1/2 [13]: 4.51 h; Tmax ([14]; ICR, read-out: Tmax): 2 h
CC1(C)[C@H](NC(=O)c2ccc(N3CCN(CC4CCN(c5ccc6nnn(C7CCC(=O)NC7=O)c(=O)c6c5)CC4)CC3)cc2)C(C)(C)[C@H]1Oc1ccc(C#N)c(Cl)c1 (stereo partly drawn)	71.7%	81 nM	95%	91%	79%	259 nM	–
CC1(C)[C@H](NC(=O)c2ccc(N3CCN(CC4CCN(C(=O)C5CN(c6ccc7nnn(C8CCC(=O)NC8=O)c(=O)c7c6)C5)CC4)CC3)cc2)C(C)(C)[C@H]1Oc1ccc(C#N)c(Cl)c1 (stereo partly drawn)	92.8%	38 nM	83%	96%	96%	89 nM	Cmax [5]: 50 ng/mL; Tmax [6]: 2 h; t1/2 ([7]; 30 mg/kg): 26.7 h; Cmax [8]: 5540 ng/mL; AUCt [9]: 440 ng·h/mL; half-life [10]: 4.48 h; AUCt [11]: 24200 ng·h/mL; AUC(0-t) [12]: 24100 ng·h/mL; t1/2 [13]: 4.82 h; Tmax ([14]; 30 mg/kg): 0.67 h
CC1(C)[C@H](NC(=O)c2ccc(N3CCN(CCC4CCN(C(=O)COc5ccc6nnn(C7CCC(=O)NC7=O)c(=O)c6c5)CC4)CC3)cc2)C(C)(C)[C@H]1Oc1ccc(C#N)c(Cl)c1 (stereo partly drawn)	2.98%	46 nM	82%	50%	0%	3180 nM	–
CC1(C)[C@H](NC(=O)c2ccc(N3CCN(CC4CCN(c5ccc6c(=O)n(C7CCC(=O)NC7=O)nnc6c5)CC4)CC3)cc2)C(C)(C)[C@H]1Oc1ccc(C#N)c(Cl)c1 (stereo partly drawn)	–	–	83%	60%	28%	–	–
CC1(C)[C@H](NC(=O)c2ccc(N3CCN(CCOC4CCN(C(=O)C5CCN(c6ccc7nnn(C8CCC(=O)NC8=O)c(=O)c7c6)CC5)CC4)CC3)cc2)C(C)(C)[C@H]1Oc1ccc(C#N)c(Cl)c1 (stereo partly drawn)	78.4%	80 nM	98%	92%	72%	847 nM	–
CC1(C)[C@H](NC(=O)c2ccc(N3CCN(C4CC5(CCN(C(=O)COc6ccc7nnn(C8CCC(=O)NC8=O)c(=O)c7c6)CC5)C4)CC3)cc2)C(C)(C)[C@H]1Oc1ccc(C#N)c(Cl)c1 (stereo partly drawn)	62.8%	76 nM	79%	77%	60%	196 nM	–
CC1(C)[C@H](NC(=O)c2ccc(N3CCN(CCOC4CCN(C(=O)COc5ccc6nnn(C7CCC(=O)NC7=O)c(=O)c6c5)CC4)CC3)cc2)C(C)(C)[C@H]1Oc1ccc(C#N)c(Cl)c1 (stereo partly drawn)	–	141 nM	94%	98%	86%	1300 nM	–
CC1(C)[C@H](NC(=O)c2ccc(N3CCN(CCC4CCN(C(=O)CNc5ccc6nnn(C7CCC(=O)NC7=O)c(=O)c6c5)CC4)CC3)cc2)C(C)(C)[C@H]1Oc1ccc(C#N)c(Cl)c1 (stereo partly drawn)	0.56%	107 nM	83%	87%	7%	1090 nM	–
CC1(C)[C@H](NC(=O)c2ccc(N3CCN(CC4CCN(C(=O)C5CCN(c6ccc7nnn(C8CCC(=O)NC8=O)c(=O)c7c6)CC5)CC4)CC3)cc2)C(C)(C)[C@H]1Oc1ccc(C#N)c(Cl)c1 (stereo partly drawn)	74.3%	45 nM	94%	89%	90%	108 nM	–
CC1(C)[C@H](NC(=O)c2ccc(N3CCN(C4CC5(CCN(c6ccc7nnn(C8CCC(=O)NC8=O)c(=O)c7c6)CC5)C4)CC3)cc2)C(C)(C)[C@H]1Oc1ccc(C#N)c(Cl)c1 (stereo partly drawn)	–	113 nM	81%	95%	15%	214 nM	–
CC1(C)[C@H](NC(=O)c2ccc(N3CCN(C4CC5(CCN(C(=O)C6CN(c7ccc8nnn(C9CCC(=O)NC9=O)c(=O)c8c7)C6)CC5)C4)CC3)cc2)C(C)(C)[C@H]1Oc1ccc(C#N)c(Cl)c1 (stereo partly drawn)	–	135 nM	0%	79%	0%	312 nM	–
O=C1CC2(CCCC2)CC(=O)N1CCCCN1CCN(c2ncccn2)CC1 [BUSPIRONE]	0.03%	–	–	–	–	–	–
CC1(C)[C@H](NC(=O)c2ccc(N3CCN(CCC4CCN(c5ccc6nnn(C7CCC(=O)NC7=O)c(=O)c6c5)CC4)CC3)cc2)C(C)(C)[C@H]1Oc1ccc(C#N)c(Cl)c1 (stereo partly drawn)	86.7%	120 nM	–	94%	51%	449 nM	–
CC1(C)[C@H](NC(=O)c2ccc(N3CCN(C4CC5(CCN(C(=O)CNc6ccc7nnn(C8CCC(=O)NC8=O)c(=O)c7c6)CC5)C4)CC3)cc2)C(C)(C)[C@H]1Oc1ccc(C#N)c(Cl)c1 (stereo partly drawn)	85.5%	54 nM	39%	77%	61%	208 nM	–
CC1(C)[C@H](NC(=O)c2ccc(N3CCN(CC4CCN(C(=O)CNc5ccc6nnn(C7CCC(=O)NC7=O)c(=O)c6c5)CC4)CC3)cc2)C(C)(C)[C@H]1Oc1ccc(C#N)c(Cl)c1 (stereo partly drawn)	–	3820 nM	35%	89%	70%	117 nM	–

From ChEMBL document CHEMBL4706590, “Design and characterization of cereblon-mediated androgen receptor proteolysis-targeting chimeras” (Eur J Med Chem, 2020)
